Reference: publication PMC7870562 (Bioorganic chemistry, 2020)

Key:
UWBCC1 cells = test: MTT cytotoxicity / cell viability assay, UWBCC1; assay type: cell-based, human; settings: for IC50: Homo sapiens, 48 h; for selectivity index: IC50 HaCaT / IC50 UWBCC1
Summary of the method: (§1)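 Cells in 5–10% FBS/DMEM were seeded at 5×10³ per well, refed at 24 h and grown to 70% confluence. They were treated for 48 h at 37°C, 5% CO2 with two-fold serial dilutions of test compound in DMSO (≤0.1%), […], in 8–10 repeats. After MTT, absorbance was read at 562 nm. Viability was expressed relative to DMSO controls and IC50 derived by nonlinear regression. Data are mean ± SD of ≥5 independent experiments in octuplicates.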

CDK2/Cyclin A = CDK2/Cyclin A (Homo sapiens, UniProt P24941); test: In vitro kinase activity assay; assay type: biochemical; settings: 10-dose, three-fold serial dilution from 100 μM
Summary of the method: (§2)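 Kinase profiling was run at Reaction Biology. IC50 values came from 10-dose mode, three-fold serial dilutions starting at 100 μM. Reference inhibitors were co-assayed at 1 and 10 μM.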

A375 cells [1] = test: MTT cytotoxicity / cell viability assay, A375; assay type: cell-based, human; settings: for IC50: Homo sapiens, A-375, 48 h; for selectivity index: IC50 melanocytes / IC50 A375
Summary of the method: as §1

SK-Mel-28 cells = test: MTT cytotoxicity / cell viability assay, SK-Mel-28; assay type: cell-based, human; settings: for IC50: Homo sapiens, SK-MEL-28, 48 h; for selectivity index: IC50 melanocytes / IC50 SK-Mel-28
Summary of the method: as §1

HaCaT = test: MTT cytotoxicity / cell viability assay, HaCaT keratinocytes; assay type: cell-based; settings: Homo sapiens, 48 h
Summary of the method: as §1

A431 cells [2] = test: MTT cytotoxicity / cell viability assay, A431; assay type: cell-based, human; settings: for IC50: Homo sapiens, A-431, 48 h; for selectivity index: IC50 HaCaT / IC50 A431
Summary of the method: as §1

mTOR/FRAP1 = mTOR/FRAP1 (Homo sapiens, UniProt P42345); test: In vitro kinase activity assay; assay type: biochemical; settings: for IC50: mTOR/FRAP1 IC50, 10-dose, three-fold serial dilution from 100 μM
Summary of the method: as §2

Melanocyte = test: MTT cytotoxicity / cell viability assay, normal melanocytes; assay type: cell-based; settings: Homo sapiens, 48 h
Summary of the method: as §1

c-Kit = c-Kit (Homo sapiens, UniProt P10721); test: In vitro kinase activity assay; assay type: biochemical
Sequence of c-Kit (P10721 26-976): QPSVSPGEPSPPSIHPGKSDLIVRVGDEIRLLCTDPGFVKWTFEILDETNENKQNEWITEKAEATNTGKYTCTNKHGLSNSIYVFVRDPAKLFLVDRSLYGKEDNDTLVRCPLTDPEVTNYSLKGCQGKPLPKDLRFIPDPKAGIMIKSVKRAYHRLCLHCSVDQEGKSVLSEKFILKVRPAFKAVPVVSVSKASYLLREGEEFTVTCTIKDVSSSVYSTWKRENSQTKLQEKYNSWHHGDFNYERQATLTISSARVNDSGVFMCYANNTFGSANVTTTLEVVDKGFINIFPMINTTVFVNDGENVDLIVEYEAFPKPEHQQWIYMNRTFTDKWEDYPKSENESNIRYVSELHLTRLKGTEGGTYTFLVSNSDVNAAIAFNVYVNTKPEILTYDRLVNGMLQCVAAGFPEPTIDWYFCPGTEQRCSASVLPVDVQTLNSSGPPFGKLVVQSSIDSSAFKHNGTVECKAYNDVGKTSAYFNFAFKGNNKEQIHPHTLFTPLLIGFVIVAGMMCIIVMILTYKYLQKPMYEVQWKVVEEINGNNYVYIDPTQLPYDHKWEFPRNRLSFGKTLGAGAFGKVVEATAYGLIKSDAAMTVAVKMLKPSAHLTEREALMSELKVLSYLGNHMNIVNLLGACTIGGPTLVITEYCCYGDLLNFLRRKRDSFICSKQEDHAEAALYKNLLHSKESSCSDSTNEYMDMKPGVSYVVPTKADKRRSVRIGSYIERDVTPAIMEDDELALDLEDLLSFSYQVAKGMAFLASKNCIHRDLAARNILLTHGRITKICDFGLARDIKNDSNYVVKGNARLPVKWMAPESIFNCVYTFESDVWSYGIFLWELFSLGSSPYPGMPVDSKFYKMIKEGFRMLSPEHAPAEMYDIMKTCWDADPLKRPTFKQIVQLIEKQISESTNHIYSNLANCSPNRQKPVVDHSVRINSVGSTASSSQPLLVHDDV
Summary of the method: as §2

A431 cells [3] = test: DAPI staining of apoptotic nuclei, A431; assay type: cell-based, human
Summary of the method: (§3)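 Equal numbers of cells were seeded in T-25 flasks and exposed to test compound at different concentrations for 36 h. Cells were PBS-washed, stained with DAPI in PBS and imaged by fluorescence microscopy at 10x and 1.6×10x. Apoptotic nuclei were scored by morphology and expressed as percentage of cells.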

CDK2/Cyclin E = CDK2/Cyclin E (Homo sapiens, UniProt P24941); test: In vitro kinase activity assay; assay type: biochemical; settings: 10-dose, three-fold serial dilution from 100 μM
Summary of the method: as §2

A375 cells [4] = test: DAPI staining of apoptotic nuclei, A375; assay type: cell-based, human
Summary of the method: as §3

[5] = A431, treated 36 hours at ½IC50
[6] = A375, treated 36 hours at ½IC50

SMILES	IC50 (UWBCC1 cells)	selectivity index (UWBCC1 cells)	IC50 (CDK2/Cyclin A)	IC50 (A375 cells [1])	selectivity index (A375 cells [1])	IC50 (SK-Mel-28 cells)	selectivity index (SK-Mel-28 cells)	IC50 (HaCaT)	IC50 (A431 cells [2])	selectivity index (A431 cells [2])	inhibition of mTOR kinase activity (in words) (mTOR/FRAP1)	IC50 (Melanocyte)	IC50 (c-Kit)	DAPI (+) apoptotic cells (A431 cells [3]; [5])	IC50 (CDK2/Cyclin E)	IC50 (mTOR/FRAP1)	DAPI (+) apoptotic cells (A375 cells [4]; A375, treated 36 hours at IC50)	DAPI (+) apoptotic cells (A375 cells [4]; [6])	DAPI (+) apoptotic cells (A431 cells [3]; A431, treated 36 hours at IC50)
Cc1ccc2c(=O)c(O)c(-c3ccc(C(C)(C)C)cc3)oc2c1 [F11, 2-(4-(Tert-butyl)phenyl)-3-hydroxy-7-methyl-4H-chromen-4-one]	9.7 ± 0.6 µM	2.3	32.5 µM	11 ± 2 µM	2.4	18 ± 2 µM	1.4	25 ± 0.78 µM	4.7 ± 0.9 µM	4.7	did not substantively inhibit	26 ± 1.1 µM							
COc1ccc2c(=O)c(O)c(-c3ccc(Br)cc3)oc2c1 [F12, 2-(4-Bromophenyl)-3-hydroxy-7-methoxy-4H-chromen-4-one]				> 100 µM					> 100 µM										
COc1ccc2c(=O)c(O)c(-c3ccc(C(C)(C)C)cc3)oc2c1 [F13, 2-(4-(Tert-butyl)phenyl)-3-hydroxy-7-methoxy-4H-chromen-4-one]				28 ± 24 µM					> 100 µM										
O=c1c(O)c(-c2ccccc2)oc2cc(Br)ccc12 [F14, 7-Bromo-3-hydroxy-2-phenyl-4H-chromen-4-one]	3.3 ± 1.3 µM	7.3	6.64 µM	15 ± 0.08 µM	1.4	22 ± 4.3 µM		24 ± 0.2 µM	5.3 ± 2.1 µM	4.5		24 ± 0.84 µM	0.13 µM	6.92%	5.38 µM	> 100 µM	10.9%	6.2%	
COc1cccc(-c2oc3cc(Br)ccc3c(=O)c2O)c1 [F15, 7-Bromo-3-hydroxy-2-(3-methoxyphenyl)-4H-chromen-4-one]				> 100 µM					> 100 µM										
COc1ccc(-c2oc3ccc(Br)cc3c(=O)c2O)cc1OC [F16, 6-Bromo-2-(3,4-dimethoxyphenyl)-3-hydroxy-4H-chromen-4-one]	40 ± 0.89 µM			79.5 ± 9 µM					> 100 µM										
Cc1cc2oc(-c3ccc(C(C)(C)C)cc3)c(O)c(=O)c2cc1Cl [F18, 2-(4-(Tert-butyl)phenyl)-6-chloro-3-hydroxy-7-methyl-4H-chromen-4-one]				> 100 µM					24 ± 5.6 µM										
Cc1cc2oc(-c3ccc(OCc4ccccc4)cc3)c(O)c(=O)c2cc1Cl [F19, 2-(4-(Benzyloxy)phenyl)-6-chloro-3-hydroxy-7-methyl-4H-chromen-4-one]	1.1 ± 0.4 µM	25	12.7 µM	13 ± 2.6 µM	1.7	19 ± 3 µM	1.2	28 ± 0.31 µM	1.5 ± 0.3 µM	19		27 ± 1 µM	0.33 µM	6.71%		1.64 µM	13.3%	5.6%	14.2%
CCOc1ccc(-c2oc3cc(Cl)ccc3c(=O)c2O)cc1F [F21, 7-Chloro-2-(4-ethoxy-3-fluorophenyl)-3-hydroxy-4H-chromen-4-one]			30.1 µM	8.6 ± 0.4 µM	3.2	12 ± 3 µM	2.3	26 ± 0.4 µM	8.2 ± 0.2 µM	3.2	did not substantively inhibit	27 ± 0.1 µM	0.26 µM	8.8%				5.4%	14.4%
COc1cc(-c2oc3ccc(F)cc3c(=O)c2O)cc(OC)c1OC [F22, 6-Fluoro-3-hydroxy-2-(3,4,5-trimethoxyphenyl)-4H-chromen-4-one]	11 ± 2 µM	2.1		15 ± 1.9 µM	1.6			23 ± 1.9 µM	13 ± 2.6 µM	1.8		24 ± 1.6 µM							
COc1cc(OC)c(-c2oc3ccccc3c(=O)c2O)cc1OC [F23, 3-Hydroxy-2-(2,4,5-trimethoxyphenyl)-4H-chromen-4-one]	9.4 ± 1.4 µM	2.6		13 ± 3.1 µM	1.7	19 ± 3 µM	1.6	24 ± 1.4 µM	12 ± 1.9 µM	2.0		22 ± 1 µM							
COc1cc(OC)c(-c2oc3cc(Cl)ccc3c(=O)c2O)cc1OC [F24, 7-Chloro-3-hydroxy-2-(2,4,5-trimethoxyphenyl)-4H-chromen-4-one]				> 100 µM					> 100 µM										
